The RNAGym collection of RNA variant scans (doi:10.1126/science.aae0568)
This sample holds only a part of the variants without activity.

B1: tRNA (parent)
chain: GUUCCGUUGGCGUAAUGGUAACGCGUCUCCCUCCUAAGGAGAAGACUGCGGGUUCGAGUCCCGUACGGAACG

Variants of: B1
Experiment: yeast fitness relative to wild type (ratio to wild type); higher = fitter; tRNA-Arg(CCU), competitive growth, 37 C, YPD
How it was run: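 Gene amplicons from the start population and from each of six end populations were read by 100-nucleotide paired-end sequencing. Those end populations came from pooled Saccharomyces cerevisiae strains carrying tRNA-Arg(CCU) gene variants at the native locus, competed in YPD at 37°C for 24 hours. Fitness relative to wild type was worked out from changes in genotype frequencies. Genotypes needed ≥ 100 starting reads, and estimates < 0.5 were set to 0.5.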
For GUUCCGUUGGCGUAAUGGUAACGCGACUCCCUCCUAAGGCGAAGACUGCGGGUUCGAGUCCCGCAAGGAACG, the yeast fitness was no more than 0.5.
GUUCCGUUGGCGUAAUGGUAACGCGAGUCCGUCCUAACGAGAAGACUGCGGGUUCGAGUCCCGUACGGAACG gave a yeast fitness of no more than 0.5.
GUUCCGUUGGCGUAAUGGUAACGCGAGUCGCUCCUUACGAGAAGAUUGGGGGUUCGAGUCCCGUUCGGAACG showed a yeast fitness of 0.573.
In the case of GUUCCGUUGGCGUAAUGGUAACGCGACUCCCUCCUAAGGAGACGACUGCGGUUUAGAGUCCCGUACGGAACG, the yeast fitness is reported as no more than 0.5.
GUUCCGUUGGCGUAAUGGUAACGCGACUCCCUCCUAAGGGGAAGACUGCGGGUUCGAGUCCUGUACGGAACG showed a yeast fitness of 0.567.
GUUCCGUUGGCGUAAUGGUAACGCGACUCCCUCCUAAGGAGAAGACUGAGGGUUCGAGUCCCGUACGGAACG gave a yeast fitness of 0.637.
Variant GUUCCGUUGGCGUAAUGGUAACGCGACUCCCUCCUAAGGAGAAGACUGCGGGUUCGAGUCCCGUUCAGAACG has a yeast fitness of 0.62.
Variant GUUCCGUUGGCGUAAUGGUAACGCGACUCCCUCUUAAGGAGAAGACUGCGGGUUCGAGUCCAGUACGGAACG has a yeast fitness of no more than 0.5.
In the case of GUUCCGUUGGCGUAAUGGUAACGCGACUCCCUCCUAAGGAGAUGACUGCGGGUUCGAGUCCCGUACGGUACG, the yeast fitness is reported as 0.695.
Variant GUUCCGUUGGCGUAAUGGUAACGCGACUCCCUCCUAAGGAGCAGACUGUGGGUUCGAGUGCCGUAAGGAACG has a yeast fitness of 0.733.
Variant GUUCCGUUGGCGUAAUGGUAACGCGACUCUCUCCUAUGGAGAAGACUGCGGGUUCGAGUCCCGUACGGAACG has a yeast fitness of no more than 0.5.
With GUUCCGUUGGCGUAAUGGUAACGCGACUCCCUCCUAAGGAGAGGACUGCGCGUUCGAGUCCCGUACGGUACG the yeast fitness was 0.566.
With GUUCCGUUGGCGUAAUGGUAACGCGACUGCCUCCUAAGGAGAAGACUGCGGGUUCGAAUCCCGUACGGACCG the yeast fitness was 0.631.
With GUUCCGUUGGCGUAAUGGUAACGCGACUCCCUCCUAAGGAGAAGACUGCGGGUUCGAGUCCCGUGCGGAACG the yeast fitness was 0.822.
GUUCCGUUGGCGUAAUGGUAACGCGACUCCCUCCUAAGGAGAAGACUGCGGGUUCGAGUCCCGUUCGGAACG showed a yeast fitness of 0.829.
For GUUCCGUUGGCGUAAUGGUAACGCGAGUCCUUCCUAAGGAGAAGAAUGCGGGUUCGAGUCCCGUCCGAAACG, the yeast fitness was 0.626.
Work on GUUCCGUUGGCGUAAUGGUAACGCGACUCCCUCCUACGGAGAAGACUGCGGGUUCGUGUCCCGUACGGAACG yielded a yeast fitness of no more than 0.5.
In the case of GUUCCGUUGGCGUAAUGGUAACGCGACUCCCUCCUAAGGUGAAGACUGCGGGUUCGAGUCCCGUACGGUACG, the yeast fitness is reported as 0.699.
GUUCCGUUGGCGUAAUGGUAACGCGACUCCCUCCUAAGGCGAAGACUGCGGGUUCGAGUCCCGUACGGAACG showed a yeast fitness of 0.755.
With GUUCCGUUGGCGUAAUGGUAACGCGAGUCCCUCCUAAGGAGAAGACUGCGGGUUCGAGUCCCGUACGGAACG the yeast fitness was 0.57.
GUUCCGUUGGCGUAAUGGUAACGCGACUCCCUCUUAAGGAGAAGACUGCAGGUUCGAGUCCCGUACGGUACG gave a yeast fitness of no more than 0.5.
Work on GUUCCGUUGGCGUAAUGGUAACGCGAUUCCCUCCUAAGGAGAAGACUGAGGGUUCGAGUCCCGCACGGAACG yielded a yeast fitness of no more than 0.5.
With GUUCCGUUGGCGUAAUGGUAACGCGACUCCCUCCUAAGGAGAGGACUGCGGGUUCGAGUCCCGUACGGAACG the yeast fitness was 0.832.
GUUCCGUUGGCGUAAUGGUAACGCGACUCCCUCCUAAGGAGAAGACUGGGGGUUCGAGUCCCGUACGGACCG gave a yeast fitness of 0.574.
GUUCCGUUGGCGUAAUGGUAACGCGACUCCCUCGUAAGGAGAAGGCUGCGGGUUCGAGUCCCGUACGGAACG showed a yeast fitness of 0.517.
GUUCCGUUGGCGUAAUGGUAACGCGACUCCCUCUUAAGGAGAAGACUGGGGGUUCGAGUCCCGUAAGGAACG gave a yeast fitness of no more than 0.5.
With GUUCCGUUGGCGUAAUGGUAACGCGACUCCCUCGUAAGGAGAAGACUGCGGGUUCGAGUCCCGUACGGAACG the yeast fitness was 0.618.
With GUUCCGUUGGCGUAAUGGUAACGCGACUCCCUCCUAAGGAGCAGACUGCGGGUUCGAGGCCCGUACGGAACG the yeast fitness was no more than 0.5.
GUUCCGUUGGCGUAAUGGUAACGCGACUCCCUACUAGGGAGAAGACUGCGGGUUCGAGUCCCGUACGGAACG gave a yeast fitness of 0.581.
For GUUCCGUUGGCGUAAUGGUAACGCGACUCCCUCCUAAGGAGAAGACUGGGGGUUCGAGUCCCGUACGGCACG, the yeast fitness was 0.6.
For GUUCCGUUGGCGUAAUGGUAACGCGACUCACUCCUAAGGAGAAGACUGCGGGUUCGAGUCCCGUCCGGAACG, the yeast fitness was 0.511.
GUUCCGUUGGCGUAAUGGUAACGCGACUCCGUCCUCAGGAAAAGACUGCGGGUUGGAGUCCCGUACGGAACG showed a yeast fitness of no more than 0.5.
For GUUCCGUUGGCGUAAUGGUAACGCGACUCCCUCCUAAGGAGAAGACUGUGGGUUCGAGUCCCGUGCGGAACG, the yeast fitness was no more than 0.5.
With GUUCCGUUGGCGUAAUGGUAACGCGACUCCCUCCUAAGGAGAAGACUGUGGGUUCGAGUCCCGUCCGGAACG the yeast fitness was 0.742.
Variant GUUCCGUUGGCGUAAUGGUAACGCGAGUCCCUCCUAAGGAGAAGACUGCGGGUUCGAGUCCAGUACGGAACG has a yeast fitness of no more than 0.5.
Variant GUUCCGUUGGCGUAAUGGUAACGCGACUCCCUCCUAAGGUGAAGACUGCGGGUUCGAAUCCCGUACGGACCG has a yeast fitness of no more than 0.5.
GUUCCGUUGGCGUAAUGGUAACGCGACUCCCUCCUAAGGAGAAGAUUGCGGGUUCGAGUCCCGUCCGGAACG gave a yeast fitness of 0.631.
GUUCCGUUGGCGUAAUGGUAACGCGACUCCCUCCUAAGGGGAAGACUGGGGGUUCGAGUCACGUACGGAACG showed a yeast fitness of 0.626.
